Converted amounts (≈) assume the structure as drawn.
Legend:
[1] = test system: MCF7; test: Cytotoxicity against human MCF7 cells after 48 hrs by sulforhodamine B assay; format: functional, cell-based; conditions: MCF7, 48 h
Summary of the method: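 MCF-7 cells seeded at 10^4 per well and allowed 24 h to attach, then exposed to 0.0, 5.0, 12.5, 25.0 and 50 μg/ml, six wells per dose, for 48 h at 37 °C in 5% CO2. Cells were fixed and stained with sulforhodamine B. Bound dye was recovered in Tris EDTA and read on an ELISA reader. IC50 taken from the survival-fraction versus concentration curve.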

[2] = test system: MCF7; test: Inhibition of VEGF production in human MCF7 cells at cytotoxic IC50 level after 24 hrs by ELISA; format: functional
Summary of the method: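 MCF-7 from ATCC, grown in DMEM with 10% heat-inactivated FCS, penicillin and streptomycin at 37 °C in 5% CO2, 0.50 × 10^6 cells per 25 cm2 flask. Compound in DMSO (tamoxifen as reference) added for 24 h. Cells homogenized in saline. Human VEGF measured by double-antibody sandwich ELISA (biotin antibody, streptavidin-HRP, A450) against a standard curve, duplicate determinations. Inhibition relative to untreated cells.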

[3] = target: T1, Prostaglandin G/H synthase 1 (Ovis aries, UniProt P05979); test: Inhibition of ovine COX1 assessed as reduction in PGH2-dervied PGF2alpha production using arachidonic acid substrate by enzyme immunoassay
T1 sequence (P05979 whole entry): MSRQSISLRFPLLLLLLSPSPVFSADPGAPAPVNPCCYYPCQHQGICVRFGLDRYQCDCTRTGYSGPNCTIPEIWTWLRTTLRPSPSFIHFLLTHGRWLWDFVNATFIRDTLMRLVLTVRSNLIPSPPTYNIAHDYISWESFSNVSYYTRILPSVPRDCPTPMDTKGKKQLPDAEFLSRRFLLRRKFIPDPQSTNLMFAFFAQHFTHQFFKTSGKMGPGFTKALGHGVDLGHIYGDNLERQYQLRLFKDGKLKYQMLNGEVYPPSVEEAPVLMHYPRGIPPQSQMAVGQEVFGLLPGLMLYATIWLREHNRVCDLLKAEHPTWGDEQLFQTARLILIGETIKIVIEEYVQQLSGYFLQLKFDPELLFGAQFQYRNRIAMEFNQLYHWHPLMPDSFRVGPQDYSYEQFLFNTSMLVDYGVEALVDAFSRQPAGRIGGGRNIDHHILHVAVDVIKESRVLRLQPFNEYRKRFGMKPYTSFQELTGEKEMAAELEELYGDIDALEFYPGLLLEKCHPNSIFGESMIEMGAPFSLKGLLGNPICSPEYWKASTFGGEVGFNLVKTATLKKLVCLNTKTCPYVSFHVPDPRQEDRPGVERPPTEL
Summary of the method: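 Arachidonic acid added and reaction stopped with HCl after 2 min. PGH2 reduced with SnCl2 and PGF2α quantified by competitive EIA at 410 nm. IC50 from concentration–inhibition curve, duplicates.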

Row | SMILES | IC50 [1] [µg/mL] | inhibition (INH) [2] [%] | IC50 [3] [µM]
1 | Cc1ccc(-c2nc3ccccc3[nH]2)o1 | 14 (≈ 70.6 µM) | 95 | 
2 | CCOC(=O)Cn1c(-c2ccco2)nc2ccccc21 | 15.2 (≈ 56.2 µM) | 62 | 
3 | CCOC(=O)Cn1c(-c2ccc(C)o2)nc2ccccc21 | 17.8 (≈ 62.6 µM) | 28 | 
4 | c1ccc(Cn2c(-c3ccco3)nc3ccccc32)cc1 | 6.98 (≈ 25.4 µM) | 98 | 
5 | O=S(=O)(c1ccccc1)n1c(-c2ccco2)nc2ccccc21 | 21.2 (≈ 65.4 µM) | 14 | 
6 | Cc1ccc(-c2nc3ccccc3n2S(=O)(=O)c2ccccc2)o1 | 8.63 (≈ 25.5 µM) | 98 | 
7 | NNC(=O)Cn1c(-c2ccco2)nc2ccccc21 | 20.2 (≈ 78.8 µM) | 24 | 
8 | Cc1ccc(-c2nc3ccccc3n2CC(=O)NN)o1 | 22.4 (≈ 82.9 µM) | 86 | > 50
9 | NNC(=O)Cn1c(-c2ccc(CNc3ccncc3)o2)nc2ccccc21 | 22 (≈ 60.7 µM) | 90 | > 50
10 | NNC(=O)Cn1c(-c2ccc(CNCc3ccccc3)o2)nc2ccccc21 | 19.3 (≈ 51.4 µM) | 19 | 
11 | S=c1[nH]nc(Cn2c(-c3ccco3)nc3ccccc32)o1 | 16.9 (≈ 56.6 µM) | 41 | 
12 | Cc1ccc(-c2nc3ccccc3n2Cc2n[nH]c(=S)o2)o1 | 16.6 (≈ 53.1 µM) | 39 | 
13 | CCOC(=O)C/C(C)=N/NC(=O)Cn1c(-c2ccco2)nc2ccccc21 | 17 (≈ 46.1 µM) | 38 | 
14 | CCOC(=O)C/C(C)=N/NC(=O)Cn1c(-c2ccc(C)o2)nc2ccccc21 | 19.6 (≈ 51.3 µM) | 24 | 
15 | Nn1c(Cn2c(-c3ccco3)nc3ccccc32)n[nH]c1=S | 20.5 (≈ 65.6 µM) | 91 | > 50
16 | CSc1nnc(-n2c(-c3ccco3)nc3ccccc32)o1 | 19.3 (≈ 64.7 µM) | 16 | 
17 | c1coc(-c2nc3ccccc3[nH]2)c1 [FUBERIDAZOLE] | 21.5 (≈ 117 µM) | 15 | 
18 | CC/C(=C(\c1ccccc1)c1ccc(OCCN(C)C)cc1)c1ccccc1 [TAMOXIFEN] | 8 (≈ 21.5 µM) | 98 | 

— ChEMBL document CHEMBL3351238, “Part I. Synthesis, biological evaluation and docking studies of new 2-furylbenzimidazoles as antiangiogenic agents” (Eur J Med Chem, 2014)
